Results published in ChEMBL document CHEMBL1129428 (J Med Chem, 1996).

Columns and labels:
[1] = system: Mus musculus; test: Anticonvulsant activity after intraperitoneal injection into mice measured in a maximal electroshock scree (MES) screen; type: functional
[2] = system: Rattus norvegicus; test: Compound was tested for anticonvulsant activity after Oral Administration into Rats by using MES screen test after 0.25h,dose 12.5 mg/kg; No activity was demonstarted; type: functional, organism-based; design: dose 12.5 mg/kg
Procedure, shortened: (§1)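 Rats received the compound orally. […] Rats were tested in the MES screen at 0.25, 0.5, 1, 2 and 4 h. Each value is the number of rats protected out of 4. The test followed NINDS procedures.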

[3] = system: Rattus norvegicus; test: Compound was tested for anticonvulsant activity after Oral Administration into Rats by using MES screen test after 4h,dose 12.50 mg/kg; number of rats out of four which were protected; type: functional; conditions: dose 12.5 mg/kg; procedure, shortened: as §1
[4] = system: Rattus norvegicus; test: Compound was tested for anticonvulsant activity after Oral Administration into Rats by using MES screen test after 0.5h,dose 12.5 mg/kg; No activity was demonstarted; type: functional, organism-based; design: dose 12.5 mg/kg; procedure, shortened: as §1
[5] = system: Rattus norvegicus; test: Compound was tested for anticonvulsant activity after Oral Administration into Rats by using MES screen test after 1h,dose 12.5 mg/kg; number of rats out of four which were protected; type: functional; procedure, shortened: as §1
[6] = system: Rattus norvegicus; test: Compound was tested for anticonvulsant activity after Oral Administration into Rats by using MES screen test after 2h,dose 12.5 mg/kg; No activity was demonstarted; type: functional, organism-based; design: dose 12.5 mg/kg; procedure, shortened: as §1
[7] = system: Mus musculus; test: Anticonvulsant activity after intraperitoneal injection into mice by using MES screen test after 0.5 hr; type: functional
[8] = system: Mus musculus; test: Anticonvulsant activity after intraperitoneal injection into mice by using scPTZ screen after 0.5 hr; type: functional
[9] = system: Mus musculus; test: Toxicity after intraperitoneal injection into mice by using toxicity screen test after 0.5 hr; type: organism-based; conditions: in vivo, ip
Procedure, shortened: (§2)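 Mice injected intraperitoneally at 30, 100 and 300 mg/kg and examined 0.5 and 4 h afterwards. Each entry is the minimum dose giving activity (MES protection, scPTZ protection, or rotorod failure for neurotoxicity) in half or more of the mice. Activity is called absent if nothing occurs at 300 mg/kg.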

[10] = system: Mus musculus; test: Compound was tested for toxicity after intraperitoneal injection into mice by using toxicity screen test after 4 hr; type: organism-based; conditions: in vivo, ip; procedure, shortened: as §2
[11] = system: Mus musculus; test: Compound was tested for anticonvulsant activity after intraperitoneal injection into mice by using MES screen test after 2 hr; type: functional; conditions: ip
Procedure, shortened: (§3)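 Quantitative intraperitoneal mouse testing in the MES, scPTZ or rotorod neurotoxicity screens at the peak time given for each compound (0.25–2 h). ED50 or TD50 reported in mg/kg with 95% CI and slope (SE).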

[12] = system: Mus musculus; test: Compound was tested for anticonvulsant activity after intraperitoneal injection into mice by using scPTZ screen test after 2 hr; type: functional; conditions: ip; procedure, shortened: as §3
[13] = Compound was tested for toxicity after intraperitoneal injection into mice by using neurotoxicity screen test after 2 hr; type: organism-based; conditions: mouse, in vivo, ip; procedure, shortened: as §3
[14] = system: Rattus norvegicus; test: Compound was tested for anticonvulsant activity after Oral Administration into Rats by using MES screen test after 4h,dose 12.5 mg/kg; number of rats out of four which were protected; type: functional; procedure, shortened: as §1
[15] = system: Rattus norvegicus; test: Compound was tested for anticonvulsant activity after Oral Administration into Rats by using MES screen test after 0.25h,dose 12.5 mg/kg; number of rats out of four which were protected; type: functional; procedure, shortened: as §1
[16] = system: Rattus norvegicus; test: Anticonvulsant activity after oral administration into rats; type: functional; design: concentration or dose not given beside the values
[17] = system: Rattus norvegicus; test: Compound was tested for anticonvulsant activity after Oral Administration into rat by using MES screen test after 4 hr; type: functional
Procedure, shortened: (§4)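 Rats dosed orally, typically at 50 mg/kg first, then mostly 12.5 mg/kg (some compounds at 30 mg/kg), and tested by maximal electroshock. Four rats per compound, scored at 0.25, 0.5, 1, 2 and 4 h as the number of rats protected out of 4.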

[18] = Compound was tested for toxicity after oral administration in rat by using neurotoxicity screen test after 0.25-24 hr; type: organism-based; conditions: in vivo
Procedure, shortened: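 Rat neurotoxicity after oral dosing, observed at 0.25, 0.5, 1, 2, 4, 6, 8 and 24 h (8 h omitted for one compound).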

[19] = system: Rattus norvegicus; test: Compound was tested for anticonvulsant activity after Oral Administration into Rats by using MES screen test after 2h,dose 12.5 mg/kg; number of rats out of four which were protected; type: functional; procedure, shortened: as §1
[20] = system: Mus musculus; test: Compound was tested for anticonvulsant activity after intraperitoneal injection into mice by using MES screen test after 1 hr; type: functional; conditions: ip; procedure, shortened: as §3
[21] = system: Rattus norvegicus; test: Compound was tested for anticonvulsant activity after Oral Administration into Rats by using MES screen test after 4h,dose 50 mg/kg; number of rats out of four which were protected; type: functional; procedure, shortened: as §1
[22] = system: Rattus norvegicus; test: Compound was tested for anticonvulsant activity after Oral Administration into Rats by using MES screen test after 2h,dose 50 mg/kg; number of rats out of four which were protected; type: functional; procedure, shortened: as §1
[23] = system: Rattus norvegicus; test: Compound was tested for anticonvulsant activity after Oral Administration into Rats by using MES screen test after 0.25h,dose 50 mg/kg; No activity was demonstarted; type: functional, organism-based; design: dose 50 mg/kg; procedure, shortened: as §1
[24] = system: Rattus norvegicus; test: Compound was tested for anticonvulsant activity after Oral Administration into Rats by using MES screen test after 0.5h,dose 50 mg/kg; number of rats out of four which were protected.; type: functional; procedure, shortened: as §1
[25] = system: Rattus norvegicus; test: Compound was tested for anticonvulsant activity after Oral Administration into Rats by using MES screen test after 1h,dose 50 mg/kg; number of rats out of four which were protected; type: functional; procedure, shortened: as §1
[26] = system: Mus musculus; test: Compound was tested for anticonvulsant activity after intraperitoneal injection into mice by using scPTZ screen test after 1 hr; type: functional; conditions: ip; procedure, shortened: as §3
[27] = system: Rattus norvegicus; test: Compound was tested for anticonvulsant activity after Oral Administration into Rats by using MES screen test after 4h,dose 30 mg/kg; number of rats out of four which were protected; type: functional; procedure, shortened: as §1
[28] = system: Rattus norvegicus; test: Compound was tested for anticonvulsant activity after Oral Administration into Rats by using MES screen test after 0.25h,dose 30 mg/kg; No activity was demonstarted; type: functional, organism-based; design: dose 30 mg/kg; procedure, shortened: as §1
[29] = system: Rattus norvegicus; test: Compound was tested for anticonvulsant activity after Oral Administration into Rats by using MES screen test after 2h,dose 30 mg/kg; number of rats out of four which were protected; type: functional; procedure, shortened: as §1
[30] = system: Rattus norvegicus; test: Compound was tested for anticonvulsant activity after Oral Administration into Rats by using MES screen test after 0.5h,dose 30 mg/kg; No activity was demonstarted; type: functional, organism-based; design: dose 30 mg/kg; procedure, shortened: as §1
[31] = system: Rattus norvegicus; test: Compound was tested for anticonvulsant activity after Oral Administration into Rats by using MES screen test after 1h,dose 30 mg/kg; number of rats out of four which were protected; type: functional; procedure, shortened: as §1
[32] = system: Mus musculus; test: Anticonvulsant activity after intraperitoneal injection into mice by using scPTZ screen test after 4 hr; type: functional
[33] = system: Rattus norvegicus; test: Compound was tested for anticonvulsant activity after Oral Administration into rat by using MES screen test after 2 hr; type: functional; procedure, shortened: as §4
[34] = Protection index = TD50/ED50 (MES); type: ADME, organism-based; conditions: rat, in vivo; read-out: PI
[35] = system: Mus musculus; test: Compound was tested for anticonvulsant activity after intraperitoneal injection into mice by using MES screen test after 0.5 hr; type: functional; conditions: ip; procedure, shortened: as §2
[36] = system: Mus musculus; test: Compound was tested for anticonvulsant activity after intraperitoneal injection into mice by using scPTZ screen test after 0.5 hr; type: functional; conditions: ip; procedure, shortened: as §2
[37] = Compound was tested for toxicity after intraperitoneal injection into mice by using neurotoxicity screen test after 1 hr; type: organism-based; conditions: mouse, in vivo, ip; procedure, shortened: as §3
[38] = Protection index = TD50/ED50 (MES); conditions: mouse, in vivo; read-out: PI
[39] = system: Rattus norvegicus; test: Compound was tested for anticonvulsant activity after Oral Administration into Rats by using MES screen test after 4h,dose 12.5 mg/kg; No activity was demonstarted; type: functional, organism-based; design: dose 12.5 mg/kg; procedure, shortened: as §1
[40] = system: Rattus norvegicus; test: Compound was tested for anticonvulsant activity after Oral Administration into Rats by using MES screen test after 1h,dose 12.5 mg/kg; No activity was demonstarted; type: functional, organism-based; design: dose 12.5 mg/kg; procedure, shortened: as §1

| SMILES | Dose [1] [mg/kg] | Activity [2] | Activity [5] | Dose [7] [mg/kg] | Dose [8] [mg/kg] | Dose [9] [mg/kg] | Dose [10] [mg/kg] | Activity [14] | Activity [16] | TD50 [18] [mg/kg] | Activity [19] | further results |
| --- | --- | --- | --- | --- | --- | --- | --- | --- | --- | --- | --- | --- |
| Cc1cccc(Oc2ccc(/C=N/NC(N)=O)cc2)c1C | 100 | No activity | 1 |  |  |  |  |  |  |  |  | Activity [3]: 1; Activity [4]: No activity; Activity [6]: No activity |
| C/C(=N/NC(N)=O)c1ccc(Oc2ccc(Br)cc2)cc1 | 30 |  | 4 | 30 | 300 | 300 | 100 | 4 | 3 | > 500 | 4 | ED50 [11]: 12.5 mg/kg; ED50 [12]: > 110 mg/kg; TD50 at 2 h [13]: 104 mg/kg; Activity [15]: 1; ED50 [17]: 1.52 mg/kg |
| NC(=O)N/N=C/c1ccc(Sc2ccccc2)cc1 | 30 |  |  | 30 |  |  | 300 |  |  | > 496 |  | ED50 [20]: 15.6 mg/kg; TD50 at 2 h [13]: 181 mg/kg; Activity [21]: 4; Activity [22]: 4; Activity [23]: No activity; Activity [24]: 4; Activity [25]: 4; ED50 [17]: 4.29 mg/kg; ED50 [26]: > 46 mg/kg |
| NC(=O)N/N=C\c1ccccc1Oc1ccc(F)cc1 |  |  |  |  |  |  |  |  |  |  |  | Activity [27]: 1; Activity [28]: No activity; Activity [29]: 2; Activity [30]: No activity; Activity [31]: 1 |
| Cc1ccccc1Oc1ccc(/C=N/NC(N)=O)cc1 | 100 | No activity | 3 | 30 | 100 | 300 | 300 | 4 | 4 | > 500 | 4 | Dose [32]: 100 mg/kg; ED50 [33]: 5.65 mg/kg; selectivity ratio [34]: > 88 |
| NC(=O)N/N=C\c1ccc(OS(=O)(=O)c2ccccc2)cc1 | 30 |  | 2 | 30 | 30 | 300 | 300 | 3 | 2 |  | 4 | ED50 [35]: 25.3 mg/kg; ED50 [36]: > 100 mg/kg; TD50 at 1 h [37]: 113 mg/kg; Activity [15]: 1; selectivity ratio [38]: 4.47 |
| CC/C(=N/NC(N)=O)c1ccccc1Oc1ccc(F)cc1 |  | No activity |  |  |  |  | 300 |  |  |  |  | Activity [39]: No activity; Activity [4]: No activity; Activity [40]: No activity; Activity [6]: No activity |
| CC/C(=N/NC(N)=O)c1ccc(Sc2ccc(F)cc2)cc1 | 100 |  |  | 30 |  | 100 | 100 |  |  |  |  | Activity [27]: 3; Activity [28]: No activity; Activity [29]: 3; Activity [30]: No activity; Activity [31]: 2 |
